Like-named read-outs stand apart in the source and are kept apart here.
Tests used:
[1] = tested on: Jurkat cells (human T-cell leukemia); assay: In vitro antiproliferative activity; format: cell-based; conditions: 72 h, read-out: IC50 Jurkat
Procedure, shortened: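 Cells grown in RPMI-1640; 8 × 10^3 cells per well, pre-incubated 18 h at 37 °C, 5% CO2. Medium replaced with fresh medium containing test compound at several concentrations (from 10 mM DMSO stocks; DMSO ≤0.25% final), 72 h at 37 °C.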

[2] = tested on: BNL 1ME A.7R.1 hepatocellular carcinoma tumors; assay: In vivo antitumor activity, syngeneic hepatocellular carcinoma model; conditions: Balb/c mice; for tumor growth inhibition vs control (significance): 5 mg/kg intraperitoneally daily
Procedure, shortened: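 Male Balb/c mice, 8 weeks old, injected subcutaneously in the dorsal region with 10^7 BNL 1ME A.7R.1 cells in 200 μL sterile PBS. At about 100 mm3, mice were randomized into four groups of 5. Tumors measured by caliper daily for 7 days; V = AB2/2.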

[3] = tested on: HeLa cells; assay: Annexin-V/PI apoptosis assay; format: cell-based, human; conditions: 24 or 48 h
Procedure, shortened: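 HeLa cells exposed to test compound for 24 or 48 h. Cells harvested and double-stained with annexin-V-FITC and PI. Surface phosphatidylserine exposure read by flow cytometry.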

[4] = tested on: PBL stimulated with PHA; assay: Cytotoxicity in noncancer cells, PHA-stimulated PBL; format: cell-based; conditions: Homo sapiens, 72 h, read-out: IC50 PBLPHA
Procedure, shortened: (§1)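 Peripheral blood lymphocytes from healthy donors isolated on a Lymphoprep gradient, washed, held overnight at 1.0 × 10^6 cells/mL in RPMI-1640 with 10% FBS. Nonadherent cells reseeded at 5 × 10^5 cells/mL. PHA-stimulated set received 2.5 μg/mL PHA; resting set had no PHA. Graded compound for 72 h; viability by MTT.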

[5] = tested on: panel of seven human cancer cell lines; assay: Antiproliferative activity over the panel of seven human cancer cell lines; format: cell-based
Procedure, shortened: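 Jurkat, RS4;11 and HL-60 cells grown in RPMI-1640; MCF-7, A549, HeLa and HT-29 cells in DMEM; both media with 10% FBS plus penicillin/streptomycin. 8 × 10^3 cells/well settled 18 h at 37 °C, 5% CO2, then exposed to graded compound for 72 h. DMSO ≤0.25%. MTT viability read.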

[6] = tested on: BL6-B16 murine melanoma tumor blood vessels; assay: Antivascular activity in vivo, CD31 vessel count in BL6-B16 melanoma; conditions: 30 mg/kg ip, 24 h, C57BL/6 mice, P < 0.05
Procedure, shortened: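 Six-week-old C57BL/6 mice received 10^5 BL6-B16 melanoma cells in PBS subcutaneously in the dorsolateral flank. At 300 mm3 tumor volume, a single ip dose of 30 mg/kg in DMSO (50 μL) was given. Tumors excised 24 h later, OCT-embedded, frozen, cut into 4–5 μm cryosections. Stained with rat anti-mouse CD31 (1:200) and biotinylated anti-rat secondary. CD31+ vessels counted in 5 fields/section (40× objective); five mice/group.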

[7] = tested on: chick embryo chorioallantoic membrane (CAM) blood vessels; assay: CAM assay in fertilized chicken eggs; format: in vivo
[8] = tested on: HUVECs; assay: Disruption of HUVEC capillary-like tubules on Matrigel; format: cell-based, human; conditions: 1 h or 3 h incubation
Procedure, shortened: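 HUVECs isolated from umbilical cord veins, kept in M200 with low-serum growth supplement, and used at passages 1–6. Matrigel gelled 30 min at 37 °C, overlaid with 6 × 10^4 cells; tubules allowed to form for 6 h. Compound then added for 1 or 3 h. Five fields/well photographed at 10×. Image analysis quantified tubule length, mesh area/number, % area covered and branch points. Three independent experiments.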

[9] = tested on: HeLa cells; assay: Mitochondrial membrane potential; format: cell-based, human; conditions: 24 or 48 h
Procedure, shortened: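 HeLa cells exposed to compound for 24 or 48 h, then stained with H2-DCFDA for reactive oxygen species. Fluorescence read by flow cytometry. Parallel JC-1 staining assessed mitochondrial membrane potential. Three independent experiments.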

[10] = tested on: Jurkat and HeLa cells; assay: Flow cytometric analysis of cell cycle distribution; format: cell-based, human; conditions: for lowest concentration giving a rise in G2/M cells: 24 h treatment
Procedure, shortened: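 5 × 10^5 HeLa or Jurkat cells exposed to graded compound concentrations for 24 h. Cells collected, fixed in ice-cold 70% ethanol, treated with lysis buffer containing RNase A and 0.1% Triton X-100, then stained with propidium iodide. DNA content measured by flow cytometry; phase distribution derived from DNA histograms.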

[11] = tested on: PBL not stimulated with PHA; assay: Cytotoxicity in noncancer cells, resting PBL; format: cell-based; conditions: Homo sapiens, 72 h, read-out: IC50 PBLresting
Procedure, shortened: as §1

[12] = Body weight during in vivo antitumor treatment; design: species or system Balb/c mice; conditions: 3g at the higher dose (10 mg/kg ip)
[13] = tested on: HUVECs; assay: HUVEC motility; format: cell-based, human
Procedure, shortened: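 Primary cord-vein HUVECs (passages 1–6) grown to confluence (1 × 10^5 seeded) on 0.1% collagen type I. Monolayer scratched with a pipet tip, washed with PBS, then exposed to test compound. Wells photographed at intervals (6 and 24 h). Wound width measured in four areas and compared with initial width. Three independent experiments; significance versus untreated control.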

[14] = tested on: HeLa cells; assay: Western blot analysis of caspases and Bcl-2 family proteins; format: cell-based, human; conditions: for Mcl-1 expression: 48 h, 100 and 250 nM
Procedure, shortened: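 Treated HeLa cells washed in cold PBS and lysed on ice for 30 min. Lysates cleared at 15000g, 4 °C, for 10 min; protein measured by BCA. 10 μg protein resolved on 7.5–15% SDS-PAGE and transferred to PVDF. Membranes blocked in 5% BSA/Tween-PBS overnight at 4 °C. Primary antibodies (e.g., Mcl-1) applied 2 h at room temperature, then peroxidase secondary for 60 min; ECL detection. β-actin reprobe used as loading control.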

[15] = read-out: IC50 values range in the seven cell lines
[16] = read-out: average IC50 over the seven cell lines

COc1ccc(/C=C\c2cc(OC)c(OC)c(OC)c2)cc1O [CA-4, combretastatin A-4]
IC50 [1]: 5 ± 0.6 nM

COc1ccc(/C=C\c2cc(OC)c(OC)c(OC)c2)cc1OP(=O)([O-])[O-].[Na+].[Na+] [CA-4P, combretastatin A-4 phosphate, reference compound]
tumor growth inhibition vs control (significance) [2]: significant relative to the control

COC(=O)c1oc2cc(OC)ccc2c1Nc1cc(OC)c(OC)c(OC)c1 [Compound 3g, Methyl 3-(3,4,5-Trimethoxyphenylamino)-6-methoxybenzofuran-2-carboxylate]
apoptosis (annexin-V) [3]: accumulation of annexin-V positive cells
IC50 [4]: > 10000 nM
IC50 [5, 15]: 0.3 to 27 nM
reduction in number of CD31-positive tumor vessels [6]: about 20%
blood vessel number, compound alone ([7]; 100 pmol/egg, without FGF): did not induce blood vessels to increase in number
FGF-induced increase of blood vessels ([7]; FGF 100 ng/egg, even at 1 pmol/egg): strongly reduced
effect on preformed HUVEC tubule-like network [8]: clearly disrupted the network of HUVECs
ROS production (H2-DCFDA) [9]: production of significant amounts of ROS
mitochondrial transmembrane potential (JC-1) [9]: time- and concentration-dependent increase in the proportion of cells with depolarized mitochondria
lowest concentration giving a rise in G2/M cells [10]: 60 nM
IC50 [11]: > 10000 nM
body weight change during treatment [12]: only a small decrease in body weight
concentration with statistically significant arrest of HUVEC motility ([13]; 6 h incubation): 25 nM
concentration with highly significant arrest of HUVEC motility ([13]; after 24 h, lowest tested concentration): 5 nM
HUVEC motility ([13]; scratch wound): very efficient in arresting cell motility
caspase activation (immunoblot) [14]: activation of caspase-9 and caspase-3 in a time- and concentration-dependent manner
Mcl-1 expression [14]: strongly down-regulated
tumor growth inhibition vs control (significance) [2]: did not reach statistical significance
reduction in tumor growth compared with vehicle ([2]; 10 mg/kg intraperitoneally daily): 44.5%

COC(=O)c1oc2ccccc2c1Nc1cc(OC)c(OC)c(OC)c1 [Compound 3a, Methyl 3-[(3,4,5-Trimethoxyphenyl)amino]benzofuran-2-carboxylate]
IC50 [5, 16]: 3300 nM

CCOC(=O)c1oc2c(OC)cccc2c1Nc1cc(OC)c(OC)c(OC)c1 [Compound 3j, Ethyl 3-(3,4,5-Trimethoxyphenylamino)-7-methoxybenzofuran-2-carboxylate]
IC50 [5, 16]: 670 nM

COC(=O)c1oc2c(OC)cccc2c1Nc1cc(OC)c(OC)c(OC)c1 [Compound 3i, Methyl 3-(3,4,5-Trimethoxyphenylamino)-7-methoxybenzofuran-2-carboxylate]
IC50 [5, 16]: 370 nM

CCOC(=O)c1oc2cc(OC)ccc2c1Nc1cc(OC)c(OC)c(OC)c1 [Compound 3h, Ethyl 3-(3,4,5-Trimethoxyphenylamino)-6-methoxybenzofuran-2-carboxylate]
apoptosis (annexin-V) [3]: accumulation of annexin-V positive cells
IC50 [5, 15]: 13 to 100 nM
IC50 [5, 16]: 34 nM
ROS production (H2-DCFDA) [9]: production of significant amounts of ROS
mitochondrial transmembrane potential (JC-1) [9]: time- and concentration-dependent increase in the proportion of cells with depolarized mitochondria
cells arrested in G2/M ([10]; 24 h, at higher concentrations): more than 70%
lowest concentration giving a rise in G2/M cells [10]: 60 nM
IC50 [11]: > 10000 nM
caspase activation (immunoblot) [14]: activation of caspase-9 and caspase-3 in a time- and concentration-dependent manner
Mcl-1 expression [14]: strongly down-regulated

Reference: paper PMC4407803 (Journal of medicinal chemistry, 2015)
